Assay results from publication PMC7729387 (Journal of Antimicrobial Chemotherapy, 2020).
Converted amounts (≈) assume the structure as drawn. Where two headings read alike, the source gives them in different places.

Key:
[1] = PK of baloxavir acid after oral baloxavir marboxil in A/WSN/33-infected mice; assay type: in vivo, BALB/c mice
In short: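 A/WSN/33-infected BALB/c mice each received a single oral dose of the prodrug at 0.5, 1.5, 5, 15 or 50 mg/kg. Blood was taken at 0.5–12 h, three mice per dose per timepoint. Plasma active acid and prodrug were measured by LC-MS/MS.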

[2] = system: type A and type B virus strains; conditions: cited from earlier work
A/WSN/33 (H1N1) strain [3] = assay: PK/PD analysis, linear model; assay type: in vivo, influenza A(H1N1) virus (BALB/c mice); conditions: y = virus titre (log10 TCID50/mL)
[4] = humans; single-dose oral baloxavir marboxil; cited from earlier work
A/WSN/33 (H1N1) strain [5] = assay: PK/PD analysis, sigmoid Emax model; assay type: in vivo, influenza A(H1N1) virus (BALB/c mice); conditions: for E max (estimate) / E 0 (estimate): y = virus titre (log10 TCID50/mL)
In short: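 A/WSN/33-infected BALB/c mice were dosed subcutaneously from day 5 at 0.0625–8 mg/kg q24h, q12h or q6h for 1 day, five per group, in Tween 80/copolymer carbonate vehicle at pH ~9. Lung titres were read 24 h later by MDCK TCID50. PK parameters came from mean plasma levels after single 0.125–8 mg/kg doses, scaled for 0.0625–4 mg/kg. A sigmoid Emax model was fitted to individual-mouse titres and judged by adjusted R².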

[6] = system: type A and type B virus strains; conditions: plaque-reduction assay; cited from earlier work
A/WSN/33 (H1N1) strain [7] = assay type: in vivo, influenza A(H1N1) virus (BALB/c mice)
[8] = PK of baloxavir acid after subcutaneous baloxavir acid in A/WSN/33-infected mice; assay type: in vivo, BALB/c mice; conditions: sc baloxavir acid 0.125, 0.5, 2 and 8 mg/kg
B/Hong Kong/5/72 = assay type: in vivo, influenza type B virus (BALB/c mice); conditions: oral 15 mg/kg twice daily
influenza A virus = conditions: 10 mg/kg, q24h daily, nude mice; cited from earlier work
influenza virus = conditions: cited from earlier work
[9] = system: A/Osaka/129/2009 (H1N1pdm09); parameters: species or system influenza A(H1N1)pdm09 virus (BALB/c mice); conditions: mouse, in vivo, po, 5 mg/kg
A/Hong Kong/8/68 (H3N2) = assay type: in vivo, influenza A(H3N2) virus (BALB/c mice); conditions: oral 15 mg/kg twice daily
[10] = BXA in plasma, oral BXM 0.5 mg/kg
[11] = BXA in plasma, oral BXM 1.5 mg/kg
[12] = BXA in plasma, oral BXM 5 mg/kg
[13] = BXA in plasma, oral BXM 15 mg/kg
[14] = BXA in plasma, oral BXM 50 mg/kg
[15] = 24 h after single-dose oral treatment, patients with uncomplicated influenza, ref Phase 3 baloxavir marboxil studies
[16] = […], 24 h after initial dosing, 15 mg/kg

O=C1c2c(O)c(=O)ccn2N([C@@H]2c3ccccc3SCc3c2ccc(F)c3F)[C@@H]2COCCN12 [baloxavir acid]
plasma exposure versus dose ([1]; BXA in plasma after oral baloxavir marboxil 0.5–50 mg/kg): increased dose proportionally up to 15 mg/kg
AUC0–12 [1, 10]: 22.0 ng·h/mL
AUC0–∞ [1, 10]: 22.7 ng·h/mL
C max [1, 10]: 5.05 ng/mL
T max [1, 10]: 1.00 h
t ½,z ([1]; BXA in plasma, oral BXM 0.5 mg/kg, t½,4–10 h): 2.24 h
AUC0–12 [1, 11]: 62.6 ng·h/mL
AUC0–∞ [1, 11]: 66.1 ng·h/mL
C max [1, 11]: 14.3 ng/mL
T max [1, 11]: 1.00 h
t ½,z ([1]; BXA in plasma, oral BXM 1.5 mg/kg, t½,6–12 h): 2.56 h
AUC0–12 [1, 12]: 242 ng·h/mL
AUC0–∞ [1, 12]: 252 ng·h/mL
C max [1, 12]: 45.7 ng/mL
T max [1, 12]: 0.500 h
t ½,z ([1]; BXA in plasma, oral BXM 5 mg/kg, t½,6–12 h): 2.45 h
AUC0–12 [1, 13]: 648 ng·h/mL
AUC0–∞ [1, 13]: 670 ng·h/mL
C max [1, 13]: 175 ng/mL
T max [1, 13]: 0.500 h
t ½,z ([1]; BXA in plasma, oral BXM 15 mg/kg, t½,6–12 h): 2.26 h
AUC0–12 [1, 14]: 1580 ng·h/mL
AUC0–∞ [1, 14]: 1690 ng·h/mL
C max [1, 14]: 284 ng/mL
T max [1, 14]: 2.00 h
t ½,z ([1]; BXA in plasma, oral BXM 50 mg/kg, t½,6–12 h): 3.14 h
t½,z (half-life in mouse plasma) ([1]; BXA in plasma, oral baloxavir marboxil 0.5–50 mg/kg, range over doses): 2.24 to 3.14 h
inhibitory values, type A more potent than type B virus strains [2]: 4- to 5 fold
E 0 (estimate) (A/WSN/33 (H1N1) strain [3]; x = T >2 (h)): 5.141
E 0 (estimate) (A/WSN/33 (H1N1) strain [3]; x = T >10 (h)): 4.095
E 0 (estimate) (A/WSN/33 (H1N1) strain [3]; x = T >50 (h)): 3.569
half-life in plasma compared with that in mice [4]: > 10 fold
E max (estimate) (A/WSN/33 (H1N1) strain [5]; x = AUC0–24 (ng·h/mL)): 1.091
EC50 (estimate) (A/WSN/33 (H1N1) strain [5]; x = C 24): 4.767 ng/mL (≈ 9.86 nM)
E 0 (estimate) (A/WSN/33 (H1N1) strain [5]; x = C 24 (ng/mL)): 3.928
E max (estimate) (A/WSN/33 (H1N1) strain [5]; x = C 24 (ng/mL)): 1.499
EC50 (estimate) (A/WSN/33 (H1N1) strain [5]; x = C max): 42.528 ng/mL (≈ 88 nM)
E 0 (estimate) (A/WSN/33 (H1N1) strain [5]; x = C max (ng/mL)): 3.806
E max (estimate) (A/WSN/33 (H1N1) strain [5]; x = C max (ng/mL)): 1.022
EC50 (estimate) (A/WSN/33 (H1N1) strain [5]; x = C τ): 4.108 ng/mL (≈ 8.5 nM)
E 0 (estimate) (A/WSN/33 (H1N1) strain [5]; x = C τ (ng/mL)): 3.958
E max (estimate) (A/WSN/33 (H1N1) strain [5]; x = C τ (ng/mL)): 1.554
E 0 (estimate) (A/WSN/33 (H1N1) strain [5]; x = T >50 (h)): 3.588
E max (estimate) (A/WSN/33 (H1N1) strain [5]; x = T >50 (h)): 1.913
inhibitory values, type A more potent than type B virus strains [6]: 6- to 12 fold
virus titres versus vehicle or oseltamivir phosphate 5 eq mg/kg, q12h (A/WSN/33 (H1N1) strain [7]; […], 24 h post-treatment initiation, all groups): numerically lower
plasma concentration versus dose [8]: increased dose proportionally from 0.125 to 8 mg/kg

COC(=O)OCOc1c2n(ccc1=O)N([C@@H]1c3ccccc3SCc3c1ccc(F)c3F)[C@@H]1COCCN1C2=O [baloxavir marboxil]
baloxavir marboxil in plasma ([1]; after oral baloxavir marboxil, data not shown): undetectable in almost all infected mice
decrease in virus titre compared with oseltamivir phosphate at 5 eq mg/kg (B/Hong Kong/5/72): 0.97 log10 TCID50/mL
clearance of virus from the respiratory organs (influenza A virus): did not clear the virus from the respiratory organs
greater viral load reduction than after oseltamivir phosphate (influenza virus; [15]): 2.0 log10 TCID50/mL
greater viral load reduction than after placebo (influenza virus; [15]): 3.5 log10 TCID50/mL
Symptom resolution (influenza virus; type A virus infections): faster with baloxavir marboxil than placebo, but not oseltamivir phosphate
virus titre reduction in mice infected with the H1N1pdm09 strain [9]: ≥ 100 fold
decrease in virus titre compared with oseltamivir phosphate at 5 eq mg/kg (A/Hong Kong/8/68 (H3N2)): 2.16 log10 TCID50/mL
virus titres declined compared with oseltamivir phosphate 5 or 50 eq mg/kg, q12h (A/WSN/33 (H1N1) strain [7]; [16]): 2 log10 TCID50/mL
virus titres declined compared with vehicle (A/WSN/33 (H1N1) strain [7]; [16]): > 3 log10 TCID50/mL
virus titres compared with the clinically equivalent or higher dose of oseltamivir phosphate (A/WSN/33 (H1N1) strain [7]; mouse, in vivo, po, 1.5 mg/kg): significantly reduced virus titres
Lung virus titres versus each NAI or favipiravir (A/WSN/33 (H1N1) strain [7]; mouse, in vivo, po, 5 mg/kg): significantly lower
decrease in virus titre compared with oseltamivir phosphate at 5 eq mg/kg (A/WSN/33 (H1N1) strain [7]; oral 15 mg/kg twice daily): 2.64 log10 TCID50/mL

CCOC(=O)C1=C[C@@H](OC(CC)CC)[C@H](NC(C)=O)[C@@H](N)C1 [oseltamivir phosphate, reference compound]
reduction in virus titres compared with vehicle (A/WSN/33 (H1N1) strain [7]; mouse, in vivo): 0.5–1 log10
